Values after ≈ are worked out from the molar mass of the structure shown.
Experiments:
Assay type in all cases: functional
[1] = tested on: Mycobacteroides abscessus; assay: Antimicrobial activity against Mycobacterium abscessus NTU446 isolate after 3 to 5 days by broth microdilution method
Method in brief: (§1)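 Clinical isolates subcultured on Trypticase soy agar with 5% sheep blood, 30°C, 72 h. Colonies suspended in cation-supplemented Mueller-Hinton broth to a final inoculum of 5 × 10^5 CFU/ml. Twofold serial dilutions made in the same broth, final well concentrations 0.25 to 128 μg/ml. Trays incubated at 30°C; MIC read after 3 to 5 days.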

[2] = tested on: Mycobacteroides abscessus; assay: Antimicrobial activity against Mycobacterium abscessus R47 isolate after 3 to 5 days by broth microdilution method; method in brief: as §1
[3] = tested on: Mycobacteroides abscessus; assay: Antimicrobial activity against Mycobacterium abscessus CH10 isolate after 3 to 5 days by broth microdilution method; method in brief: as §1
[4] = tested on: Mycobacteroides abscessus; assay: Antimicrobial activity against Mycobacterium abscessus after 3 to 5 days by broth microdilution method; method in brief: as §1
[5] = tested on: Mycolicibacterium fortuitum; assay: Antimicrobial activity against Mycobacterium fortuitum V13 isolate after 3 to 5 days by broth microdilution method; method in brief: as §1
[6] = tested on: Mycobacteroides abscessus; assay: Antimicrobial activity against Mycobacterium abscessus R54 isolate after 3 to 5 days by broth microdilution method; method in brief: as §1
[7] = tested on: Mycobacteroides abscessus; assay: Antimicrobial activity against Mycobacterium abscessus R39 isolate after 3 to 5 days by broth microdilution method; method in brief: as §1
[8] = tested on: Mycobacteroides abscessus; assay: Antimicrobial activity against Mycobacterium abscessus R49 isolate after 3 to 5 days by broth microdilution method; method in brief: as §1
[9] = tested on: Mycolicibacterium fortuitum; assay: Antimicrobial activity against Mycobacterium fortuitum V61 isolate after 3 to 5 days by broth microdilution method; method in brief: as §1
[10] = tested on: Mycobacteroides abscessus; assay: Antimicrobial activity against Mycobacterium abscessus R31 isolate after 3 to 5 days by broth microdilution method; method in brief: as §1
[11] = tested on: Mycobacteroides abscessus; assay: Antimicrobial activity against Mycobacterium abscessus R50 isolate after 3 to 5 days by broth microdilution method; method in brief: as §1
[12] = tested on: Mycobacteroides abscessus; assay: Antimicrobial activity against Mycobacterium abscessus R65 isolate after 3 to 5 days by broth microdilution method; method in brief: as §1
[13] = tested on: Mycobacteroides abscessus; assay: Antimicrobial activity against Mycobacterium abscessus V120 isolate after 3 to 5 days by broth microdilution method; method in brief: as §1
[14] = tested on: Mycolicibacterium fortuitum; assay: Antimicrobial activity against Mycobacterium fortuitum after 3 to 5 days by broth microdilution method; method in brief: as §1
Mycobacteroides chelonae = assay: Antimicrobial activity against Mycobacterium chelonae after 3 to 5 days by broth microdilution method; method in brief: as §1
[15] = tested on: Mycobacteroides abscessus; assay: Antimicrobial activity against Mycobacterium abscessus NTU445 isolate after 3 to 5 days by broth microdilution method; method in brief: as §1
[16] = tested on: Mycobacteroides abscessus; assay: Antimicrobial activity against Mycobacterium abscessus R61 isolate after 3 to 5 days by broth microdilution method; method in brief: as §1
[17] = tested on: Mycolicibacterium fortuitum; assay: Antimicrobial activity against Mycobacterium fortuitum V146 isolate after 3 to 5 days by broth microdilution method; method in brief: as §1
[18] = tested on: Mycobacteroides abscessus; assay: Antimicrobial activity against Mycobacterium abscessus R53 isolate after 3 to 5 days by broth microdilution method; method in brief: as §1
[19] = tested on: Mycobacteroides abscessus; assay: Antimicrobial activity against Mycobacterium abscessus R51 isolate after 3 to 5 days by broth microdilution method; method in brief: as §1
[20] = tested on: Mycobacteroides abscessus; assay: Antimicrobial activity against Mycobacterium abscessus NTU459 isolate after 3 to 5 days by broth microdilution method; method in brief: as §1

SMILES	MIC [1]	MIC [2]	MIC [3]	MIC50 [4]	MIC90 [4]	MIC [5]	MIC [6]	MIC [7]	MIC [8]	MIC [9]	MIC [10]	MIC [11]	MIC [12]	MIC [13]	MIC50 [14]	MIC90 [14]	MIC50 (Mycobacteroides chelonae)	MIC90 (Mycobacteroides chelonae)	MIC [15]	MIC [16]	also measured
CN[C@@H]1[C@@H](O)[C@@H](O[C@@H]2[C@@H](O)[C@H](O[C@H]3O[C@H](CN)[C@@H](O)[C@H](O)[C@H]3O)[C@@H](N)C[C@H]2NC(=O)[C@@H](O)CN)OC[C@]1(C)O [ISEPAMICIN]	16 µg/mL (≈ 28.1 µM)	16 µg/mL (≈ 28.1 µM)	> 128 µg/mL	8 µg/mL (≈ 14 µM)	16 µg/mL (≈ 28.1 µM)	64 µg/mL (≈ 112 µM)	16 µg/mL (≈ 28.1 µM)	32 µg/mL (≈ 56.2 µM)	8 µg/mL (≈ 14 µM)	32 µg/mL (≈ 56.2 µM)	> 128 µg/mL	16 µg/mL (≈ 28.1 µM)	16 µg/mL (≈ 28.1 µM)	8 µg/mL (≈ 14 µM)	8 µg/mL (≈ 14 µM)	16 µg/mL (≈ 28.1 µM)	4 µg/mL (≈ 7.02 µM)	8 µg/mL (≈ 14 µM)	32 µg/mL (≈ 56.2 µM)	16 µg/mL (≈ 28.1 µM)	MIC [17]: 32 µg/mL (≈ 56.2 µM); MIC [18]: 16 µg/mL (≈ 28.1 µM); MIC [19]: 16 µg/mL (≈ 28.1 µM); MIC [20]: 32 µg/mL (≈ 56.2 µM)
CN[C@@H]1[C@H](O[C@H]2[C@H](O[C@H]3[C@H](O)[C@@H](O)[C@H](N=C(N)N)[C@@H](O)[C@@H]3N=C(N)N)O[C@@H](C)[C@]2(O)C=O)O[C@@H](CO)[C@H](O)[C@H]1O (stereo in doubt) [STREPTOMYCIN]	> 128 µg/mL	> 128 µg/mL	> 128 µg/mL	128 µg/mL (≈ 220 µM)	> 128 µg/mL	128 µg/mL (≈ 220 µM)	> 128 µg/mL	> 128 µg/mL	128 µg/mL (≈ 220 µM)	> 128 µg/mL	> 128 µg/mL	> 128 µg/mL	> 128 µg/mL	128 µg/mL (≈ 220 µM)	64 µg/mL (≈ 110 µM)	128 µg/mL (≈ 220 µM)	64 µg/mL (≈ 110 µM)	128 µg/mL (≈ 220 µM)	> 128 µg/mL	> 128 µg/mL	MIC [17]: > 128 µg/mL; MIC [18]: 128 µg/mL (≈ 220 µM); MIC [19]: > 128 µg/mL; MIC [20]: > 128 µg/mL
